Results from ChEMBL document CHEMBL4007450, “Development of 1,2,4-Oxadiazoles as Potent and Selective Inhibitors of the Human Deacetylase Sirtuin 2: Structure-Activity Relationship, X-ray Crystal Structure, and Anticancer Activity” (J Med Chem, 2017).
Calls of active or inactive are those of the source. No cut-off for these calls is given here.

Legend:
[1] = biological target: T1, NAD-dependent protein deacetylase sirtuin-3, mitochondrial (Homo sapiens) (UniProt Q9NTG7); assay: Inhibition of human SIRT3 (114 to 380 residues) activity expressed in Escherichia coli using AceCS2 peptide as substrate up to 100 uM after 45 mins in presence of NAD+ by pNCA/GDH-based microplate spectrophotometric analysis
T1 sequence (whole entry): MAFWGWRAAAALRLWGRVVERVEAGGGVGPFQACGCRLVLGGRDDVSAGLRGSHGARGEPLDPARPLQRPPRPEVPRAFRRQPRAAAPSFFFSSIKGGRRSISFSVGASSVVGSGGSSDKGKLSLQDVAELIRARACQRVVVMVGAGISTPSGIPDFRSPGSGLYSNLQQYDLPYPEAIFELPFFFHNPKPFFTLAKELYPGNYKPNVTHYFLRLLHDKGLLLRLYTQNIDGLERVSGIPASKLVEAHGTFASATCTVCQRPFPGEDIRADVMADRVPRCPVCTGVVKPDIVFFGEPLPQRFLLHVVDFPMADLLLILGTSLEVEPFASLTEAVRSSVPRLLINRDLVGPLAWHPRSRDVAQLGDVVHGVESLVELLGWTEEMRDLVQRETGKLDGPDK
In short: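 Same pNCA/GDH-coupled 340 nm NADPH read-out as the Sirt2 assay, using 20 mM Na-phosphate pH 7.8 with 3% DMSO at 20 °C for 45 min. Sirt3 (114-380) was used at 5 µM with AceCS2 peptide TRSGacKVMR as substrate. Inhibitors were tested up to 100 µM.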

[2] = biological target: T2, NAD-dependent protein deacetylase sirtuin-1 (Homo sapiens) (UniProt Q96EB6); assay: Inhibition of human full length SIRT1 activity expressed in Escherichia coli using p53 peptide as substrate up to 100 uM after 45 mins in presence of NAD+ by pNCA/GDH-based microplate spectrophotometric analysis
T2 sequence (whole entry): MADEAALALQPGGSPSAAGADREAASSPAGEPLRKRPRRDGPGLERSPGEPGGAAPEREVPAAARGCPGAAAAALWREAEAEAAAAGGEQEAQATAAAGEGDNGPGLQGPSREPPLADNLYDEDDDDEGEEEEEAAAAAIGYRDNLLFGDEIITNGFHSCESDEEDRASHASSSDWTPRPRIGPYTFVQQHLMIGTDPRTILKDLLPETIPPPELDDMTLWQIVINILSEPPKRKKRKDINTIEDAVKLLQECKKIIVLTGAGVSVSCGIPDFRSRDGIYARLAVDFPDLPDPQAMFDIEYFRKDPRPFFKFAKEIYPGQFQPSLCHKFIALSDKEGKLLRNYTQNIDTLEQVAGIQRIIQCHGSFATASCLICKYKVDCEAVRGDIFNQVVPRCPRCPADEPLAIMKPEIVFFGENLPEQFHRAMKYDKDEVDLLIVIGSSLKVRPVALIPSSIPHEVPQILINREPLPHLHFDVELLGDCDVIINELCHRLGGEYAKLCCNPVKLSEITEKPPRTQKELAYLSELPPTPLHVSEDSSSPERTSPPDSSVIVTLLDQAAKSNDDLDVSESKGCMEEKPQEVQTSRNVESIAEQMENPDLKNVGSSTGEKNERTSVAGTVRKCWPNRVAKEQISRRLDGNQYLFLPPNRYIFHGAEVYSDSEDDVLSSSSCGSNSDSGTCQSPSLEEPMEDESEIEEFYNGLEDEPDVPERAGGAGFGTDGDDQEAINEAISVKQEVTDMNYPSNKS
In short: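 Full-length Sirt1 at 2 µM with p53 peptide RHKacKLMFK as substrate. Activity was measured in the same coupled pNCA/GDH mix as for Sirt2 (α-ketoglutarate, NADPH, Na-phosphate pH 7.8, 3% DMSO), following NADPH oxidation at 340 nm at 20 °C for 45 min. Compounds were tested up to 100 µM.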

[3] = biological target: NAD-dependent protein deacylase sirtuin-5, mitochondrial (Homo sapiens) (UniProt Q9NXA8); assay: Inhibition of human SIRT5 (34 to 302 residues) deacetylase activity expressed in Escherichia coli using Prx1 peptide as substrate up to 100 uM after 45 mins in presence of NAD+ by pNCA/GDH-based microplate spectrophotometric analysis
Chain of NAD-dependent protein deacylase sirtuin-5, mitochondrial (Homo sapiens) (Q9NXA8 37-310 limits assumed): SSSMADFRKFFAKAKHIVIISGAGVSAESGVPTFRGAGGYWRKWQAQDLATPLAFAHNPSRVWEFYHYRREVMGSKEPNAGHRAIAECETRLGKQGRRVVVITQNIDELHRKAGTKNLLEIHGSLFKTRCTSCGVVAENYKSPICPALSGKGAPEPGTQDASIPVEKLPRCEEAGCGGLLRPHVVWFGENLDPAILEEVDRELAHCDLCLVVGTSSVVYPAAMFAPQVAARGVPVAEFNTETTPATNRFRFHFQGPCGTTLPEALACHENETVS

U-937 [4] = assay: Effect on cell cycle arrest in human U937 cells at 25 uM after 48 hrs by propidium iodide staining-based FACS analysis; format: functional
NB-4 [5] = assay: Induction of apoptosis in human NB4 cells assessed as pre-G1 accumulation at 10 uM after 48 hrs by propidium iodide staining-based FACS analysis; format: functional, cell-based
In short: (§1)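 Leukemia cells (U937, NB4, HL-60, K562) were grown in RPMI-1640 with 10% FBS, 2 mM L-glutamine and antibiotics, then treated for 48 h at 5, 10, 25 and 50 μM. 2.5×10^5 cells were stained 30 min in the dark in hypotonic PI buffer (0.1% Triton X-100, 0.1% citrate, 50 µg/mL PI, RNase A). Apoptosis was scored as pre-G1 content by flow cytometry. Duplicates, mean ± SD.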

U-937 [6] = assay: Induction of apoptosis in human U937 cells assessed as pre-G1 accumulation at 50 uM after 48 hrs by propidium iodide staining-based FACS analysis; format: functional; in short: as §1
OCI-AML-3 = assay: Antiproliferative activity against human OCI-AML3 cells harboring NPM1c+, DNMT3A R882C mutant assessed as cell growth inhibition after 48 hrs by WST1 assay; format: functional, cell-based; conditions: OCI-AML-3, 48 h
In short: (§2)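 WST-1 proliferation assay. Cells plated in triplicate at 5×10^3 cells/well and exposed to increasing compound concentrations for 48 h at 37 °C, 5% CO2. WST-1 reagent was then added for 1 h. IC50 was obtained by nonlinear regression of each cell line's dose-response curve.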

[7] = Antiproliferative activity against human IMS-M2 cells harboring NPM1c+ assessed as cell growth inhibition after 48 hrs by WST1 assay; format: functional, cell-based; conditions: IMS-M2, 48 h; in short: as §2
OCI-AML2 = assay: Antiproliferative activity against human OCI-AML2 cells harboring DNMT3A R635W mutant assessed as cell growth inhibition after 48 hrs by WST1 assay; format: functional, cell-based; conditions: OCI-AML2, 48 h; in short: as §2
MV4-11 = assay: Antiproliferative activity against human MV4-11 cells harboring FLT3-ITD [t(4;11)(q21;q23)], MLL/MLLT2(AF4) mutant assessed as cell growth inhibition after 48 hrs by WST1 assay; format: functional, cell-based; conditions: MV4-11, 48 h; in short: as §2
Kasumi 1 = assay: Antiproliferative activity against human Kasumi-1 cells harboring AML1-ETO [t(8:21)] mutant assessed as cell growth inhibition after 48 hrs by WST1 assay; format: functional, cell-based; conditions: Kasumi 1, 48 h; in short: as §2
U-937 [8] = assay: Antiproliferative activity against human U937 cells harboring p53+/- assessed as cell growth inhibition after 48 hrs by WST1 assay; format: functional, cell-based; conditions: U-937, 48 h; in short: as §2
NB-4 [9] = assay: Antiproliferative activity against human NB4 cells harboring PML-RARalpha [t(15;17)(q22;q12)] mutant assessed as cell growth inhibition after 48 hrs by WST1 assay; format: functional, cell-based; conditions: NB-4, 48 h; in short: as §2
HL-60 = assay: Antiproliferative activity against human p53 deficient HL60 cells assessed as cell growth inhibition after 48 hrs by WST1 assay; format: functional, cell-based; conditions: HL-60, 48 h; in short: as §2
KARPAS-299 = assay: Antiproliferative activity against human KARPAS299 cells harboring NPM1/ALK, [t(2;5)(p23;q35)] mutant assessed as cell growth inhibition after 48 hrs by WST1 assay; format: functional, cell-based; conditions: KARPAS-299, 48 h; in short: as §2
[10] = biological target: NAD-dependent protein deacylase sirtuin-5, mitochondrial (Homo sapiens) (UniProt Q9NXA8); assay: Inhibition of human SIRT5 (34 to 302 residues) desuccinylase activity expressed in Escherichia coli using peptide as substrate up to 100 uM after 45 mins in presence of NAD+ by pNCA/GDH-based microplate spectrophotometric analysis

For `BrCCCc1nc(-c2ccc(Br)cc2)no1`, the inhibition [1] was “inactive”, the inhibition [2] was “inactive” and the inhibition [3] was “inactive”. The Activity (U-937 [4]) was “inactive”, the Activity (NB-4 [5]) was “Active” and the Activity (U-937 [6]) was greater than 80%. The IC50 (OCI-AML-3) was 66 µM, the IC50 [7] was 100 µM and the IC50 (OCI-AML2) was 85 µM. It also gave an IC50 (MV4-11) of 38 µM, an IC50 (Kasumi 1) of 56 µM and an IC50 (U-937 [8]) greater than 100 µM. For the same compound, the IC50 (NB-4 [9]) was 49 µM, the IC50 (HL-60) was 100 µM and the IC50 (KARPAS-299) was 25 µM. For the same compound, the inhibition [10] was “inactive”.
